The text below walks through data of ChEMBL document CHEMBL1125516, “TSAO analogues. Stereospecific synthesis and anti-HIV-1 activity of 1-[2',5'-bis-O-(tert-butyldimethylsilyl)-beta-D-ribofuranosyl]-3'-spiro -5''- (4''-amino-1'',2''-oxathiole 2'',2''-dioxide) pyrimidine and pyrimidine-modified nucleosides” (J Med Chem, 1992).

The subject of test [1] is MT4. Put plainly: Cytotoxic concentration required to reduce MT-4 cell viability by 50%. Format: functional. Particulars: Homo sapiens. In a few lines:
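MT-4 cells (HTLV-1-transformed human T-lymphocytes) at 5 × 10^5 cells/mL were mock-infected and mixed 1:1 with serial dilutions of compound. After 5 days, viable cells were counted by trypan blue exclusion in a blood-cell-counting chamber. CC50 is the concentration reducing viable cell number by 50%. Values are means of at least three to five independent experiments.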

The nature of test [2]: Selectivity index was defined as the ratio of CC50 to EC50. Format: functional. In a few lines: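 The ratio is CC50/EC50. Both come from MT-4 cells at 5 × 10^5 cells/mL, mixed 1:1 with compound dilutions for 5 days, with viable cells counted by trypan blue. EC50 used cells infected with HIV-1 (IIIB) at 100 CCID50 per mL. CC50 used mock-infected cells. […] Values are means of three to five experiments.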

In test [3] the test system is MT4. Kind of test: Concentration required to inhibit HIV-1 induced cytopathicity in MT-4 cells by 50%. Format: functional, cell-based. Particulars: Homo sapiens. In a few lines:
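HIV-1 IIIB-infected human MT-4 cells (HTLV-1-transformed), 5 x 10^5 cells/mL, infected at 100 CCID50 per mL of cell suspension, then mixed with compound dilutions. After 5 days, viable cells were counted by trypan blue staining in a blood-cell-counting chamber. EC50 is the concentration […]. Values are means of at least three to five independent experiments.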

Broadly, the CC50 is the concentration giving 50% cytotoxicity. Read a high CC50 as better tolerance by the cells. For orientation: EC50 means the concentration that produces a half-maximal response. Read a high EC50 as a less potent agent. For the molecule `Cc1ccnc2c1NC(=O)c1cccnc1N2C1CC1` [NEVIRAPINE], in test [1], the half-maximal cytotoxic concentration (CC50) was > 80 µM. For the same molecule, the Selectivity index in test [2] was > 625. The EC50 in test [3] turned out to be 0.128 µM.

On to `Cc1cn([C@@H]2O[C@H](CO[Si](C)(C)C(C)(C)C)[C@@]3(OS(=O)(=O)C=C3N)[C@H]2O[Si](C)(C)C(C)(C)C)c(=O)nc1N`, for which the midpoint of cytotoxicity in test [1], the CC50, lay at 31 µM. In addition, the Selectivity index in test [2] was 246. For the same molecule, the 50% effective concentration (EC50) in test [3] was found to be 0.127 µM.

`CC(C)=CCN1Cc2cccc3[nH]c(=S)n(c23)C[C@@H]1C`: the CC50 in test [1] is > 80 µM. In addition, the Selectivity index in test [2] is > 1050. This molecule yielded an EC50 in test [3] of 0.076 µM.

In test [1], `Cc1cn([C@@H]2O[C@H](CO)[C@@]3(OS(=O)(=O)C=C3N)[C@H]2O[Si](C)(C)C(C)(C)C)c(=O)[nH]c1=O` came in with a CC50 of 229 µM. Moreover, the Selectivity index in test [2] is < 2.5. Besides, in test [3], the EC50 was > 80 µM.

Regarding `Cc1cn([C@@H]2O[C@H](COC(=O)c3ccccc3)[C@@]3(OS(=O)(=O)C=C3N)[C@H]2O[Si](C)(C)C(C)(C)C)c(=O)[nH]c1=O`, the CC50 in test [1] was determined as 36 µM. Moreover, the Selectivity index in test [2] is < 2.5. Moreover, the EC50 in test [3] is > 15 µM.

For the molecule `CC(=O)O[C@H]1[C@H](n2cc(C)c(=O)[nH]c2=O)O[C@H](COC(=O)c2ccccc2)[C@@]12OS(=O)(=O)C=C2N`, in test [1], the CC50 is > 200 µM. For the same molecule, in test [3], the EC50 is > 200 µM.

Consider `Cc1cn([C@@H]2O[C@H](CO[Si](C)(C)C(C)(C)C)C3(OS(=O)(=O)C=C3N)[C@H]2O[Si](C)(C)C(C)(C)C)c(=O)[nH]c1=O` (some centres undefined), for which, in test [1], the CC50 is 14 µM. Also, in test [3], the concentration for a half-maximal effect (EC50) was found to be 0.06 µM.

In the case of `C=CCn1c(=O)c(C)cn([C@@H]2O[C@H](CO[Si](C)(C)C(C)(C)C)[C@@]3(OS(=O)(=O)C=C3N)[C@H]2O[Si](C)(C)C(C)(C)C)c1=O`, in test [2], the Selectivity index was > 1420. Moreover, the half-maximal effective concentration (EC50) in test [3] amounted to 0.233 µM.

In test [1], `CCn1c(=O)c(C)cn([C@@H]2O[C@H](CO[Si](C)(C)C(C)(C)C)[C@@]3(OS(=O)(=O)C=C3N)[C@H]2O[Si](C)(C)C(C)(C)C)c1=O` came in with a CC50 of 123 µM. For the same molecule, the Selectivity index in test [2] was determined as 1000. In test [3], this molecule had a concentration giving a half-maximal response (EC50) of 0.123 µM.

Regarding `CC(C)(C)[Si](C)(C)OC[C@H]1O[C@@H](n2ccc(=O)[nH]c2=O)[C@H](O[Si](C)(C)C(C)(C)C)C12OS(=O)(=O)C=C2N` (some centres undefined), in test [1], the 50% cytotoxic concentration (CC50) amounted to 15 µM. For the same molecule, the Selectivity index in test [2] worked out at 73. In addition, a half-maximal response in test [3] (EC50) required 0.206 µM.

In test [1], `C=CCn1c(=O)ccn([C@@H]2O[C@H](CO[Si](C)(C)C(C)(C)C)[C@@]3(OS(=O)(=O)C=C3N)[C@H]2O[Si](C)(C)C(C)(C)C)c1=O` registered a CC50 of 8.9 µM. Also, the Selectivity index in test [2] came out at 15. In test [3], this molecule returned an EC50 of 0.615 µM.

`CC(C)=CCn1c(=O)c(C)cn([C@@H]2O[C@H](CO[Si](C)(C)C(C)(C)C)[C@@]3(OS(=O)(=O)C=C3N)[C@H]2O[Si](C)(C)C(C)(C)C)c1=O` came in with a half-maximal cytotoxic concentration (CC50) in test [1] of 69 µM. For the same molecule, the Selectivity index in test [2] worked out at 183. Besides, the EC50 in test [3] is 0.377 µM.

In the case of `CC(C)(C)[Si](C)(C)OC[C@H]1O[C@@H](n2ccc(N)nc2=O)[C@H](O[Si](C)(C)C(C)(C)C)[C@]12OS(=O)(=O)C=C2N`, the CC50 in test [1] is > 360 µM. In addition, the Selectivity index in test [2] was > 360. For the same molecule, the 50% effective concentration (EC50) in test [3] worked out at 1 µM.

Molecule `Cc1cn([C@@H]2O[C@H](CO[Si](C)(C)C(C)(C)C)[C@@]3(OS(=O)(=O)C=C3N)[C@H]2O[Si](C)(C)C(C)(C)C)c(=O)n(C)c1=O` gave a CC50 in test [1] of 240 µM. Besides, the Selectivity index in test [2] was 4090. Moreover, the concentration for a half-maximal effect (EC50) in test [3] turned out to be 0.059 µM.
